This note sets out measurements from ChEMBL document CHEMBL3785029, “Synthesis and Characterization of Fatty Acid Conjugates of Niacin and Salicylic Acid” (J Med Chem, 2016).

Calls of active or inactive are those of the source. The calls are words filed in the database; no cut-off is given here.

In general, Cmax refers to the maximum level reached in the sampled fluid or tissue. As a reminder, the AUC(0-t) is the area under the concentration-time curve up to a stated or last time point. A higher AUC(0-t) goes with more exposure. Usually IC50 stands for the concentration that gives 50% inhibition. Higher therefore signals a need for much substance.

Data set [1] relates to Mus musculus. Briefly: Inhibition of PCSK9 levels in po dosed ApoE*3-Leiden mouse plasma administered for 16 weeks. Type of data set: functional, organism-based. In a few lines: (§1)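 Transgenic ApoE*3-Leiden mice on high-cholesterol Western-type diet dosed over 16 weeks; plasma PCSK9, total cholesterol, triglycerides and lipoprotein profile (VLDL, LDL) assessed at study end.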

In data set [2] the target is T1, Fatty-acid amide hydrolase 1 (Homo sapiens, UniProt O00519).
T1 sequence (O00519 whole entry): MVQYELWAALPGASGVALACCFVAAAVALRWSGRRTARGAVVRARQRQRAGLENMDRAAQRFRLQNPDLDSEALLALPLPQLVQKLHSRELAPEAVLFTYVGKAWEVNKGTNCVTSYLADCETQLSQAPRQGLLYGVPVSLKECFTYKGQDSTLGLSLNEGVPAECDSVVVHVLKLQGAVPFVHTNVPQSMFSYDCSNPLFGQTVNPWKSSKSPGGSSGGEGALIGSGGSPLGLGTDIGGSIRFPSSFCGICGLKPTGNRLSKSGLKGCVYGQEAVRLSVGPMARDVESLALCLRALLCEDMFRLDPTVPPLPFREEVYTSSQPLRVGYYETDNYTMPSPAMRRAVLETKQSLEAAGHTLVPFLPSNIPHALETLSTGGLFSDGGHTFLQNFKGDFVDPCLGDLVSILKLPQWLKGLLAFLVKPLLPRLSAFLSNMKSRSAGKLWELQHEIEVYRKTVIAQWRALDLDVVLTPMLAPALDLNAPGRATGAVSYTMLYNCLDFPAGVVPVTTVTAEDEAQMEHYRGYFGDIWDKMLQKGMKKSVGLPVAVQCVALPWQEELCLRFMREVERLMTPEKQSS
The data set is described as follows: Drug metabolism in human HepG2 cells assessed as FAAH-mediated compound hydrolysis by measuring level of EPA at 50 uM by LC/MS-MS analysis. Type of data set: ADME, cell-based. The conditions noted are these: hepg2, 50 µM, TDE = time-dependent effect.

Data set [3] deals with Rattus norvegicus. The data set is described as follows: Cmax in portal vein cannulated Sprague-Dawley rat assessed nicotinuric acid at 30 mg/kg, po measured up to 140 mins. Details: dose 30 mg/kg, route oral. The class given is ADME, organism-based. The conditions noted are these: in vivo. In a few lines: (§2)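 Sprague Dawley rats surgically fitted with indwelling jugular vein and portal vein cannulas; oral dosing, then serial blood draws from both portal and jugular veins at 10, 20, 40 min and 1, 2, 4, 6 hr post dose; plasma analysed for parent and metabolites by LC/MS/MS.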

Data set [4] has as its system Plasma. The data set is described as follows: Drug metabolism in Sprague-Dawley rat plasma assessed as nicotinuric acid formation at 300 mg/kg, qd administered through oral gavage for 7 days measured 2 hrs post last dose by LC/MS/MS analysis. The class given is ADME, organism-based. The following applies: in vivo.
Data set [5] has as its system Mus musculus. Briefly: Inhibition of LDL cholesterol levels in po dosed ApoE*3-Leiden mouse plasma administered for 16 weeks. Type of data set: functional, organism-based. The method, boiled down:
as §1

The nature of data set [6]: AUClast in Sprague-Dawley rat at 100 mg/kg, po administered as single dose measured up to 6 hrs post dose by LC/MS/MS analysis. Further details: dose 100 mg/kg, time < 6 hr, route oral. The conditions noted are these: in vivo. The class given is ADME, organism-based. The method, boiled down: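 Single oral dose to Sprague Dawley rats; plasma collected at 0.25, 0.5, 1, 2, 4 and 6 hr; analytes in plasma quantified by LC/MS/MS.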

Data set [7] relates to Rattus norvegicus. The data set is described as follows: Cmax in jugular vein cannulated Sprague-Dawley rat assessed as N-(2-aminoethyl)nicotinamide at 30 mg/kg, po measured up to 140 mins. Details: dose 30 mg/kg, route oral. The following applies: in vivo. The class given is ADME, organism-based. In a few lines:
as §2

A short description of data set [8]: Inhibition of NFkappaB in mouse RAW264.7 cells preincubated for 2 hrs followed by LPS addition for 3 hrs by luciferase reporter gene assay relative to control. Type of data set: cell-based.
Data set [9] deals with Plasma. The data set is described as follows: Drug metabolism in Sprague-Dawley rat plasma assessed as salicyluric acid formation at 300 mg/kg, po measured up to 24 hrs post dose. Type of data set: ADME, organism-based. The conditions noted are these: in vivo. The method, boiled down:
(§3)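 Single oral dose of 300 mg/kg to Sprague Dawley rats. Plasma collected at 0, 0.5, 1, 2, 4, 8 and 24 hr. Analytes were the parent, the salicylate-linker and linker-DHA metabolites, salicylic acid and salicyluric acid; Cmax and AUClast derived.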

The test system of data set [10] is Plasma. The data set is described as follows: Drug metabolism in Sprague-Dawley rat plasma assessed as salicylic acid formation at 300 mg/kg, po administered for 7 days measured 4 hrs post dose on day 7. The class given is ADME, organism-based. The conditions noted are these: in vivo. The method, boiled down: (§4)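 Male Sprague Dawley rats, groups of 4, dosed orally at 300 mg/kg once daily for 14 days. Animals killed on days 1, 3, 7 and 14, with plasma, brain, epididymal fat, liver and muscle taken 4 hr after dosing. Parent, salicylic acid and salicyluric acid were measured.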

A short description of data set [11]: Drug metabolism in Sprague-Dawley rat epididymal fat assessed as salicyluric acid formation at 300 mg/kg, po administered for 7 days measured 4 hrs post dose on day 7. The conditions noted are these: in vivo. Type of data set: ADME, organism-based, Epididymal fat pad. The method, boiled down: as §4
Data set [12] relates to Plasma. The data set is described as follows: Drug metabolism in Sprague-Dawley rat plasma assessed as salicyluric acid formation at 300 mg/kg, po administered for 7 days measured 4 hrs post dose on day 7. The class given is ADME, organism-based. The following applies: in vivo. The method, boiled down: as §4
In data set [13] the test system is Rattus norvegicus. Briefly: Cmax in Sprague-Dawley rat assessed as salicyluric acid at 300 mg/kg, po measured up to 24 hrs post dose. Type of data set: ADME, organism-based. Details: dose 300 mg/kg, route oral. The following applies: in vivo. The method, boiled down:
as §3

The subject of data set [14] is Brain. The data set is described as follows: Drug uptake in Sprague-Dawley rat brain at 300 mg/kg, po administered for 14 days followed by 7 day washout cycle measured on day 21. Type of data set: ADME, organism-based. The conditions noted are these: in vivo.
Data set [15] can be described thus: Plasma concentration in Sprague-Dawley rat at 300 mg/kg, po administered for 7 days measured 4 hrs post dose on day 7. The class given is ADME, organism-based. The method, boiled down:
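Male Sprague Dawley rats in groups of 4 received 300 mg/kg orally once daily for up to 14 days. Animals were sacrificed on days 1, 3, 7 and 14, with plasma and tissues (brain, epididymal fat, liver, muscle) collected 4 h after dosing. Samples were analysed by LC/MS/MS for parent compound, salicylic acid and salicyluric acid.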

Data set [16] deals with Muscle tissue. Briefly: Drug uptake in Sprague-Dawley rat muscle at 300 mg/kg, po administered for 14 days followed by 7 day washout cycle measured on day 21. The conditions noted are these: in vivo. The class given is ADME, organism-based.
Data set [17] concerns Muscle tissue. The data set is described as follows: Drug metabolism in Sprague-Dawley rat muscle assessed as salicylic acid formation at 300 mg/kg, po administered for 14 days followed by 7 day washout cycle measured on day 21. The following applies: in vivo. Type of data set: ADME, organism-based.
Data set [18] is described as follows: Drug metabolism in Sprague-Dawley rat epididymal fat assessed as salicylic acid formation at 300 mg/kg, po administered for 7 days measured 4 hrs post dose on day 7. The conditions noted are these: in vivo. Type of data set: ADME, organism-based, Epididymal fat pad. In a few lines: as §4
The nature of data set [19]: Drug uptake in Sprague-Dawley rat muscle at 300 mg/kg, po administered for 7 days measured 4 hrs post dose on day 7. The following applies: read-out: Drug uptake. The class given is ADME, organism-based, Muscle tissue. In a few lines:
as §4

The test system of data set [20] is Brain. The data set is described as follows: Drug uptake in Sprague-Dawley rat brain at 300 mg/kg, po administered for 14 days measured 4 hrs post dose on day 1, 3, 7 and 14. The conditions noted are these: in vivo.

As for `CC/C=C\C/C=C\C/C=C\C/C=C\C/C=C\CCCC(=O)NCCNC(=O)c1cccnc1`, the inhibition result with Mus musculus [1] and with Mus musculus [5] was “Active” each time. For the same molecule, the Drug metabolism result in [2] was “tde”; with Plasma [4] it was 3220 ng/mL. Moreover, the peak concentration (Cmax) came out at 125 ng/mL in the data set with Rattus norvegicus [3] and 336 ng/mL in the data set on Rattus norvegicus [7]. The molecule also returned an AUC(0-t) at 6 h in data set [6] of 172 ng·h/mL.
With `CC/C=C\C/C=C\C/C=C\C/C=C\C/C=C\C/C=C\CCC(=O)NCCNC(=O)c1ccccc1O` [EDASALONEXENT], the IC50 in data set [8] worked out at 25.4 µM. In addition, the Drug metabolism result in the data set on Plasma [9] is “metabolite_detected”; with Plasma [10], 154.2 ng/mL; in data set [11], 203.71 ng/g; in the data set with Plasma [12], 764.41 ng/mL; in the data set on Muscle tissue [17], “metabolite_notdetected”; in [18], 65.03 ng/g. Besides, the peak concentration (Cmax) with Rattus norvegicus [13] turned out to be 563 ng/mL. For the same molecule, the Drug uptake entry in the data set with Brain [14], with Muscle tissue [16] and with Brain [20] was “Not Active” each time. The values for the concentration at 4 h in data set [15] and in data set [19] were 116 ng/mL and 425 ng/g, respectively.
